# APOBEC3G inh = blocks human APOBEC3G single-stranded DNA deamination; Q9HC16; recombinant A3G, ssDNA deamination FAM/TAMRA fluorescence; inhibition, % at 20 µM; 330,000 tested, 0.28% active; AID 493012;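 active = inhibition of at least 40% at 20 µM, with no more than 30% in the related APOBEC3A deaminase screen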
# PfG6PD inh = PfG6PD (Plasmodium falciparum) enzyme inhibition; PfGluPho enzyme, NADPH resazurin-diaphorase fluorescence; inhibition, % at 20 µM; 350,000 tested, 0.78% active; AID 504690;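 active = inhibition reaching at least a set limit at 20 µM in the primary screen, cut at about 59% in these data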
# A3A deaminase = inhibitors of human APOBEC3A DNA deaminase; P31941; recombinant A3A, FAM/TAMRA ssDNA deamination fluorescence; inhibition, % at 20 µM; 330,000 tested, 0.41% active;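 active = at least 40% inhibition at 20 µM here, with at most 30% in a related deaminase screen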
# HKDC1 inhibitor = HKDC1 (human) hexokinase inhibition; inhibition, % at 20 µM; recombinant HKDC1, G6PDH/diaphorase resazurin coupled fluorescence; Q2TB90; 340,000 tested, 0.16% active;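 active = inhibition above about 35% when tested at 20 µM, limit read from the data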
#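 Assay system – recombinant HKDC1 (HK5) hexokinase enzyme, produced in-house · Input – HKDC1 at 5 µg/mL · Reagent – glucose plus 1 mM ATP as hexokinase substrates · Timing – 90 min reaction incubation at room temperature, dark · Measured by – G6PDH/diaphorase-coupled fluorescence, 1 mM NADP, 100 µM resazurin, 525/613 nm · Benchmarks – DMSO-enzyme wells negative, buffer-substituted wells positive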
# PfM18AAP inh = PfM18AAP enzyme inhibition. recombinant PfM18AAP, H-Glu-NHMec fluorogenic cleavage. inhibition, % at 7.35 µM. 290,000 tested, 1.2% active. AID 1822;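 active = inhibition above the campaign mean inhibition over all tested compounds plus 3 SD, cut at about 28% in these data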
# UBC9 SUMO inh = SUMOylation inhibition; P63279; AID 2006; inhibition, % at 35 µM; HTRF SUMOylation assay, SAE1/SAE2 + UBC9, in vitro; 290,000 tested, 0.36% active; in the data active = inhibition above about 50%, passing the limit was not always enough
# A3A conf = APOBEC3A (human) deaminase inhibition, confirmed; shares compounds with A3A deaminase; recombinant A3A, ssDNA deaminase UDG fluorescence assay; inhibition, % at 20 µM; 1,400 tested, 63% active;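 active = inhibition reaching a set limit, 80% of the first screen's cutoff, at 20 µM in any replicate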
# UDG A3A counter = counter-screen for APOBEC3A inhibitors: UDG. shares compounds with A3A deaminase. UDG counterscreen, FAM/TAMRA uracil oligo fluorescence. inhibition, % at 20 µM. 1,000 tested, under 10 active; call rule not given here
# Hits are given with their value; n = inactive; x = no result shown. Hits are enriched below; roughly 2.4% of the tested compounds scored in any of these assays.
SMILES,APOBEC3G inh,PfG6PD inh,A3A deaminase,HKDC1 inhibitor,PfM18AAP inh,UBC9 SUMO inh,A3A conf,UDG A3A counter
COc1ccc2c(c1)[N+](C)(C)C(C)(C)C=C2C,n,n,56,n,n,n,82,n
O=C(O)c1cc2nc(-c3cccs3)cc(C(F)(F)F)n2n1,n,n,74,n,n,n,50,n
Cc1ccc(CN2CCC(CNC(=O)C3CCCN(c4ncnc5c4nc4n5CCCCC4)C3)CC2)cc1 (stereo unspecified),n,n,n,n,n,n,x,x
O=C(O)CONC(=O)c1cc(OCC(F)(F)F)ccc1OCC(F)(F)F,n,n,n,n,n,n,x,x
COc1ccc(C2(C)NC(=O)N(CC(=O)NCc3ccccc3)C2=O)cc1OC (stereo unspecified),n,n,n,n,n,n,x,x
CCN(CC)CCn1c(O)c(N=O)c2ccccc21,n,n,n,n,n,n,x,x
O=[N+]([O-])c1ccc2c(c1N1CCCCC1)=NC1(CCCCC1)[N+]=2[O-],n,n,n,n,n,n,x,x
CCN1CCC(NC(=O)Nc2cccc(C(F)(F)F)c2)CC1,n,n,n,n,n,n,x,x
O=C(COC(=O)c1cccc(Br)c1)NCCc1ccccc1,n,n,n,n,n,n,x,x
CCOc1ccc2c(c1)[N+](C)(C)C(C)(C)C=C2C,n,n,78,n,n,n,70,n
O=C(c1ccc(Br)cc1)N(Cc1ccco1)C1CCS(=O)(=O)C1 (stereo unspecified),n,n,n,n,n,n,x,x
COc1ccc(C(CC(=O)N2CCCC(C)C2)c2c(OC)cc(OC)c3c(-c4ccccc4)cc(=O)oc23)cc1 (stereo unspecified),n,n,69,n,x,n,63,n
CCc1ccc(OCC(=O)N/N=C\c2ccco2)c([N+](=O)[O-])c1,n,n,43,n,n,n,43,n
N#CC1(NC(=O)COc2ccc(S(=O)(=O)N3CCCC3)cc2[N+](=O)[O-])CCCCC1,n,n,51.2,n,x,x,n,x
Cc1cc(C)c2ccc(Cl)cc2n1,n,n,n,n,n,n,x,x
O=C(Cc1ccccc1)NNC(=O)Nc1ccc(Cl)c(Cl)c1,n,n,n,n,n,n,x,x
COc1ccccc1Oc1coc2c(CN(C)C)c(O)ccc2c1=O,n,n,n,n,n,n,x,x
COc1cc(C(CC(=O)N2CCCC2)c2c(OC)cc(OC)c3c(-c4ccccc4)cc(=O)oc23)cc(OC)c1OC (stereo unspecified),n,n,43,n,x,n,n,x
CCS(=O)(=O)CCSc1nc2c(cc1C#N)CCCC2,n,n,n,n,n,n,x,x
O=S(=O)(Nc1ccc(Cl)nn1)c1ccccc1,n,n,n,n,n,n,x,x
COc1cccc2c1C(=O)c1c(O)c3c(c(O)c1C2=O)C[C@](O)(C(C)=O)C[C@H]3O[C@@H]1C[C@@H](N)[C@@H](O)[C@@H](C)O1,n,n,50,n,x,x,42,x
Cc1nn(C)cc1CNC(=O)c1cccc(F)c1,n,n,n,n,n,n,x,x
COc1cc(Nc2cccc[n+]2C)cc(OC)c1OC,n,n,69,n,n,n,62,n
Cc1ccc(C(=O)O)cc1Nc1ncnc2sc3c(c12)CCC3,n,n,n,n,n,n,x,x
Cc1nnc(N/N=C/c2cccc(C(F)(F)F)c2)n1N,n,n,n,n,n,n,x,x
SMILES,APOBEC3G inh,PfG6PD inh,A3A deaminase,HKDC1 inhibitor,PfM18AAP inh,UBC9 SUMO inh,A3A conf,UDG A3A counter
COc1ccc(-c2csc(N(CCCN(C)C)C(=O)c3ccccc3F)n2)cc1,n,n,47.8,n,n,n,n,n
O=C1CCCC2=C1C(c1ccccc1)C1C(=O)c3ccccc3C1=N2 (stereo unspecified),n,n,n,n,n,n,x,x
CCn1cc(-c2cc(C(F)(F)F)n3nc(C(=O)O)cc3n2)c(C)n1,n,n,54,n,n,n,29,n
COc1ccc(C(=O)Nc2ccc3c(c2)C(=O)c2ccccc2C3=O)cc1OC,n,n,66,n,n,n,n,x
O=C(c1ccccc1Cc1ccccc1)N1CCN(S(=O)(=O)c2ccccc2[N+](=O)[O-])CC1,n,n,46,n,x,x,n,n
COc1cccc(C(=O)N/N=C/c2ccc(Oc3ccc([N+](=O)[O-])cn3)c(OC)c2)c1,n,n,59,n,n,n,62,n
COc1ccc(C(CC(=O)N2CCOCC2)c2c(OC)cc(OC)c3c(-c4ccccc4)cc(=O)oc23)cc1 (stereo unspecified),n,n,60,n,x,n,48,n
CC1=CC(C)(C)[N+](C)=CN1c1ccccc1,n,n,57,n,n,n,70,n
Cc1ccc2c(c1)S/C(=C/c1ccc[n+](C)c1)N2CCO,n,n,70.0,n,n,n,84.3,n
O=C(NNC(=O)C1CCCC1)c1ccccc1F,n,n,n,n,n,n,x,x
CCN(CC)CCCN=C1N[C@@H](c2cccc(F)c2)C(C(=O)OC)=C(C)N1Cc1ccccc1,n,n,46,n,x,x,82,n
CC[N+]1(CC)CC2CCC(C)(C1)C2(C)C (stereo unspecified),n,n,58,n,n,n,79,n
Cc1cc(C)n2nc(SCC#N)nc2n1,n,n,97,n,n,n,n,x
O=C(NCc1ccccn1)c1cc2n(n1)C(C(F)(F)F)CC(c1ccco1)N2 (stereo unspecified),n,n,n,n,31,n,x,x
CCCCC#Cc1cncc(C(=O)NN)c1,n,n,n,n,n,n,x,x
COc1ccc(NC(=O)/C=C/c2cccc(Br)c2)cn1,n,n,41,n,n,n,15,n
O=C(/C=C/c1ccco1)N1CCN(S(=O)(=O)c2cccs2)CC1,n,n,n,n,n,n,x,x
Cc1cccc(-n2c(CCn3nc(C)c([N+](=O)[O-])c3C)n[nH]c2=S)c1,n,n,n,n,n,n,x,x
N#C/C(=C/c1ccc(OCc2ccc(C(=O)O)cc2)cc1)C(=O)Nc1ccccc1,n,n,79,n,n,n,75,n
CCSc1oc(-c2ccccc2)nc1S(=O)(=O)c1ccccc1,n,n,n,n,n,n,x,x

# Screening data: PubChem, several laboratories
